Experimental data reported in ChEMBL document CHEMBL4513216, “Probing the Open Global Health Chemical Diversity Library for Multistage-Active Starting Points for Next-Generation Antimalarials” (ACS Infect Dis, 2020).

Test: Toxicity liver stage against HepG2, at 10uM
Assay type: cell-based
Parameters: test concentration 10 uM, cell line HepG2-A16-CD81EGFP
Conditions: human, HepG2-A16-CD81EGFP cells; read-out: INHIBITION
In short: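 Uninfected HepG2-A16-CD81EGFP cells, 3 × 10^3 per well, 1536-well, plated on prespotted compound at 10 μM final, parasite-free screening media added to match infected plates; puromycin 10 μM positive, DMSO 0.5% negative; run in parallel with 48 h PbLuc assay at 37 °C, 5% CO2; viability by CellTiter-Glo luminescence, normalized to controls.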

| Compound | cytotoxicity at 10 µM [%] |
| --- | --- |
| CC(=O)c1ccc(S(=O)(=O)N2CCOC(Cn3ccnc3)C2)cc1 (stereo not drawn) | 6.58 |
| O=C(NC[C@H]1OC[C@@H](NCc2ccccn2)[C@@H]1O)c1ccncc1 | -9.77 |
| O=C(NC[C@H]1OC[C@@H](NC2CCCC2)[C@@H]1O)C1CCCC1 | -2.15 |
| CC(C)N1CC[C@H](c2nc3ccc(C(F)(F)F)cc3[nH]2)C1 | -2.07 |
| CC(=O)N1CC[C@H](c2nnc(Cc3c[nH]c4ccccc34)o2)C1 | 8.12 |
| Cc1cc(CN(C)CCC(O)c2ccccc2)no1 (stereo not drawn) | 0.238 |
| CO[C@@H]1CN(c2ccccc2)S(=O)(=O)[C@@]12CCNC2 | -2.64 |
| CC[C@H](C)[C@H](NC(=O)c1cccc(-n2cnnn2)c1)C(=O)OC | 7.98 |
| CCc1c(C)sc2nc3n(CCN(C)C)nc(SC)n3c(=O)c12 | 2.26 |
| CNC(=O)c1nc(CC(=O)Nc2ccc3cc[nH]c3c2)no1 | 7.98 |
| Cc1cc(C(O)CCNC(=O)COc2ccccc2F)c(C)o1 (stereo not drawn) | 0.931 |
| CCC(=O)NCc1cc(C2CC2)n(C2CCCC2)n1 | -4.36 |
| Cn1cc(CN2CCc3ncnc(N4CCCC4)c3CC2)cn1 | -0.818 |
| Cn1cccc1C(=O)N1C[C@@H]2CCCO[C@@H]2[C@H](N2CCOCC2)C1 | -1.19 |
| Cc1noc(C)c1CN1C[C@@H]2CN(C(=O)c3cscn3)C[C@@H]2C1 | -3.09 |
| Cc1ccc(C(=O)N2CCc3ncc(Cn4cccn4)n3CC2)cn1 | 7.25 |
| Cc1cccc(CN2C[C@@H]3CN(C(=O)c4ccco4)C[C@@H]3C2=O)c1 | -3.72 |
| CC(=O)N1CCOC2(CCCN(Cc3ccc(Cl)c(C(F)(F)F)c3)C2)C1 (stereo not drawn) | 3.68 |
| O=C(O)CN1CCC2(CCc3ccccc32)CC1 | -3.7 |
| Cc1nc(CO[C@@H]2CN(Cc3ccccn3)[C@@H]3COC[C@@H]32)cs1 | 5.45 |
| COCC1CN(C(=O)N2CCCC2)Cc2cnn(CC3CCCC3)c21 (stereo not drawn) | 9.23 |
| OCCNc1nc(NCc2cccnc2)nc2nccnc12 | -3.55 |

| Compound | cytotoxicity at 10 µM [%] |
| --- | --- |
| COCC(=O)N1CC[C@@H]2CN(Cc3cccc(Cl)c3)S(=O)(=O)[C@@H]2CC1 | -3.07 |
| Cc1cc(C(=O)Nc2cnn(CC(F)(F)F)c2)nc(N2CCOCC2)n1 | -2.02 |
| Cc1cc(C)nc(Nc2nccnc2C2CCCN(C(C)C)C2)n1 (stereo not drawn) | -6.15 |
| Cc1nc2c(c(=O)[nH]1)CN(Cc1ccc3c(c1)CCCN3C)CC2 | -3.55 |
| Cc1ccc(-c2nc(C3CCN(C(=O)c4cnn(C)c4)CC3)no2)cn1 | -1.55 |
| CNC(=O)C1(CCCc2ccccn2)CN(Cc2scnc2C)C1 | 18 |
| Cc1cc(C)n(CC(=O)N2CCCC(c3cc4cccnc4[nH]3)C2)n1 (stereo not drawn) | 8.3 |
| Cn1c(=O)cc(C(=O)NC(Cc2ccsc2)c2cccnc2)[nH]c1=O (stereo not drawn) | 0.913 |
| COCCn1cnnc1C1CCCN(c2cnccn2)C1 (stereo not drawn) | -2.22 |
| CCS(=O)(=O)N1CCc2nc(C3CCN(C(=O)C4CC4)C3)nc(O)c2C1 (stereo not drawn) | -25.9 |
| Cc1nc(O)c2nnn(C[C@H]3CCCN3C(=O)C3CCCC3)c2n1 | -26.9 |
| CN1CCN(c2ccccc2CNC(=O)Cc2cccc(F)c2)CC1 | -6.29 |
| N#CCCN(Cc1cccnc1)C(=O)c1cc(Cl)c[nH]1 | -18.4 |
| Cc1cnn(CC2CCN(CC(O)CN3CCC(C)CC3)CC2)c1 (stereo not drawn) | 5.11 |
| CC(c1ccccc1Cl)N(C(=O)CSCC(N)=O)C1CC1 (stereo not drawn) | -36.3 |
| Cc1ccc(C2CN(CCS(=O)(=O)C(C)C)CCO2)c(C)c1 (stereo not drawn) | 8.25 |
| COc1cccc(CC(C)NC(=O)NC(C)C)c1 (stereo not drawn) | 4.72 |
| COc1cccc(CC(C)NC(=O)NCCNC(C)=O)c1 (stereo not drawn) | 7.89 |
| CC(NC(=O)NCCCO)c1ccc(-c2ccncc2)cc1 (stereo not drawn) | 6.93 |
| CCCn1nc(C(=O)NCc2nnc3n2CCC3)ccc1=O | -3.18 |
| CCc1nc(CN2CC(C(=O)OC)O[C@H](C)C2)cs1 (stereo partly drawn) | -10.9 |
| CCc1noc(C(C)N2CCN(Cc3cnc(C)cn3)CC2)n1 (stereo not drawn) | -8.54 |

| Compound | cytotoxicity at 10 µM [%] |
| --- | --- |
| O=C(O)c1ccn(-c2ccccc2NS(=O)(=O)c2cccc(F)c2)n1 | -18.6 |
| O=C1CN(c2ccc(CNC(=O)c3ccc[nH]3)cc2F)CCN1 | 1.28 |
| O=C(c1cccnc1-n1cncn1)N1CCN(CC(F)(F)F)CC1 | 4.39 |
| CC(CNC(=O)NCCCc1cc(N)n(-c2ccccc2)n1)N(C)C (stereo not drawn) | 11.9 |
| CCc1nc2n(n1)CC(NCc1cnc(N(CC)CC)s1)CC2 (stereo not drawn) | 7.39 |
| Cc1cc(CSC2CCCN(c3cnn(C)c3)C2=O)no1 (stereo not drawn) | 29.7 |
| Cn1ccc2c(C(=O)N3CCC4(CCOC4)C3)cccc21 (stereo not drawn) | -152 |
| CCN(C(=O)NCc1cccnc1N(C)C)C(C)c1cccnc1 (stereo not drawn) | -4.6 |
| O=S(=O)(NCCSc1nncn1C1CC1)c1ccccc1 | -14.1 |
| COc1cccc(S(=O)(=O)NC(=O)CC2CCCC2)c1 | 3.13 |
| O=C1CCCN1CC1CCCCN1C(=O)Nc1cccnc1 (stereo not drawn) | -0.123 |
| CN1CCN(C(=O)CCc2cccnc2)c2ccc(F)cc21 | -2.23 |
| CCc1nnc2n1CCN(CC(O)CN1CCC(C)CC1)C2 (stereo not drawn) | -7.37 |
| CC(=O)c1c(F)cccc1NCC(O)C(C)(C)C (stereo not drawn) | 18.7 |
| O=S1(=O)CCN2C(=N1)Oc1ccc(Cl)cc12 | 13.7 |
| COCCC1(CNC(=O)NC2CCCN(C)C2)CC1 (stereo not drawn) | -0.926 |
| Cc1ccccc1C1(CNC(=O)c2ccc(S(C)(=O)=O)cc2)CC1 | -7.16 |
| N#Cc1cccc(CS(=O)(=O)NCC(O)Cc2ccccc2)c1 (stereo not drawn) | 2.99 |
| CCOC(CC)C(=O)NCc1ccnc(Oc2ccc(F)cc2)c1 (stereo not drawn) | -1.43 |
| CCN1CC2(CC1=O)CN(C(=O)NC(C)C)CCN(C(=O)C(C)C)C2 (stereo not drawn) | 0.508 |
| CCC(C)(C)C(=O)N1C[C@@H]2C[C@@H](c3nnc(C)[nH]3)O[C@@H]2C1 | 4.79 |
| Cc1ccc2c(n1)N(Cc1cccnc1)CCN(Cc1cnn(C)c1)C2 | 9.12 |

| Compound | cytotoxicity at 10 µM [%] |
| --- | --- |
| Cc1noc(C)c1C(=O)N1CC[C@H]2C[C@@H](c3ccncn3)O[C@@H]2C1 | -2.16 |
| CC(C)[C@H]1COC(=O)N1Cc1nncn1C(C)C | -9.17 |
| COc1ccc(C2(C(=O)N3CC[C@@]4(O)CCNC[C@H]4C3)CCCC2)cc1 | 6.03 |
| COc1ccccc1OC1(C(=O)O)CCN(c2ncccc2F)CC1 | -12.9 |
| CCc1nc(C)c(CN2CCN(c3ncnc4scc(C)c34)CC2)[nH]1 | 16.4 |
| Nc1nc(NCCc2[nH]nc3c2CCCC3)cc(N2CCOCC2)n1 | 0.666 |
| Cc1nc(C(C)C)sc1CNC(=O)CCCN1CCCCC1 | -13.8 |
| O=C(O)C1(Oc2ccccc2F)CCN(C/C=C/c2ccco2)CC1 | -6.49 |
| CCOCC(=O)NC(C)c1cc(C)ccc1C (stereo not drawn) | 5.6 |
| Cc1nc(-c2cc(F)c3c(c2)CC(CN)O3)c[nH]1 (stereo not drawn) | 9.15 |
| COc1cccc(CC2(C(=O)O)CCN(c3ccc(Cl)cn3)CC2)c1 | -14 |
| Cn1cc(CN2CCCC(CCc3c(F)cccc3F)C2)cn1 (stereo not drawn) | -7.55 |
| CC(C)[C@@H]1CN(S(=O)(=O)c2cccc(C(=O)O)c2)C[C@H]1N(C)C | -39.1 |
| O=C(c1cc(COc2ccc3c(c2)OCO3)[nH]n1)N1CCCCO1 | -2.47 |
| NC(=O)c1ccc(N2CCN(Cc3c(Cl)cncc3Cl)CC2)nc1 | 10.6 |
| CCN1CC2(CCN(C(=O)C(C)Oc3ccc(F)cc3Cl)CC2)CC1=O (stereo not drawn) | -2.98 |
| Cc1cnc(N2CC[C@@]3(O)CCCC[C@H]3C2)nc1-c1ccnn1C | 0.276 |
| CN(CC1Cc2ccccc2CN1C)c1nc(N)nc2c1CCNCC2 (stereo not drawn) | 0.0642 |
| CC(C)Cc1nc(CCn2ccc(=O)[nH]c2=O)n(-c2ccccn2)n1 | -5.41 |
| Cc1nc(C)n(CC2CN(CC(=O)NC3CCCC3)CCO2)n1 (stereo not drawn) | -4.83 |
| Cc1nc(C)n(CC2CCCCN2Cc2cnc(C)s2)n1 (stereo not drawn) | -2.66 |
| Cc1cnn(C2CCCN(C(=O)c3ccc(-n4cccn4)nc3)C2)c1 (stereo not drawn) | -6.12 |

| Compound | cytotoxicity at 10 µM [%] |
| --- | --- |
| COc1c(CNC2CCN(c3ncccn3)CC2)c(C)nn1C | -1.66 |
| O=C(CCOc1ccc(F)cc1)N1CCCC1Cn1cccn1 (stereo not drawn) | -2.7 |
| c1cnnc(N2CCCC2CNCc2nc(-c3ccco3)no2)c1 (stereo not drawn) | -10.2 |
| CCc1ccsc1C(=O)N1CCCN(Cc2nccn2CC)CC1 | 1.84 |
| c1cnnc(N2CCCC(NCc3ccncc3)C2)c1 (stereo not drawn) | -5.39 |
| Cn1cnnc1C1CCCN(C(=O)c2ccc3c(c2)OCCO3)C1 (stereo not drawn) | -11 |
| Cc1ccsc1C(=O)NCCCn1nc2ccccn2c1=O | -1.1 |
| c1ccc2oc(CCCN3CCCC3Cn3cncn3)nc2c1 (stereo not drawn) | -1.42 |
| CCN(CC)C(C(=O)NCc1ccc(N2CCCC2)nc1)C(C)C (stereo not drawn) | -8.08 |
| O=C(CCN1CCCC1c1cccs1)N1CCc2sccc2C1 (stereo not drawn) | -0.636 |
| Cn1cc(CN2CC[C@H]3O[C@H](C(=O)Nc4cnccn4)CC[C@H]32)cn1 | -135 |
| Cc1ccc(C(=O)N2CCC3(CC2)CC(c2ccccc2)C(=O)N3)cn1 (stereo not drawn) | -7.42 |
| CN1CCC2(CCN(c3ncc(F)cn3)CC2)C1=O | 0.411 |
| Cc1occc1C(=O)N1CCC2(CC1)CN(Cc1nccs1)CCO2 | 5.22 |
| COCCN1C[C@@H]2[C@@H](OC)CCN(Cc3ccsc3)[C@@H]2C1 | 2.78 |
| CN1CC(=O)N(c2cnn(C)c2)CC12CCN(CC1CC1)C2 (stereo not drawn) | 7.6 |
| CCCS(=O)(=O)N1C[C@@H](Oc2ncccc2F)[C@H]2OCCC[C@H]21 | 2.95 |
| O=C(Cc1cccs1)N1CC[C@H]2[C@@H]1CCC(=O)N2c1cccnc1 | 3.94 |
| O=C(NC[C@]12COC[C@H]1CN(CC1CCOCC1)C2)c1ccccc1 | -5.15 |
| COc1ccc(CN2CCC3(CC2)NC(=O)CC3c2ccncc2)cc1 (stereo not drawn) | 5.97 |
